# Assay results published in paper PMC8177775 (Cancer Science, 2021).
# Tested on: Japanese patients with solid tumors
# Experiment: Phase I dose-escalation study: safety, tolerability, DLT and MTD
# Type: in vivo, human
# Conditions: for Tolerability: dose level of up to 90 mg
# Summary of the method: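 Oral test compound (tosylate salt) was given QD on days 1–21 of 28-day cycles in cohorts of 3–6 patients at 60, 90 or 120 mg. Escalation used a modified continual reassessment method (Bayesian logistic regression, escalation with overdose control). DLT window was cycle 1 (28 days). AEs were coded with MedDRA 18.0 and graded by CTCAE v4.0 (Japanese). Analysis covered patients receiving ≥1 dose.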
# [1] = Cohort 3 120 mg/d (n = 4), All grades
# [2] = Cohort 3 120 mg/d (n = 4), Grade ≥ 3
smiles,measurement,setting,value
"CC1(C)CCC2(CC1)N[C@@H](C(=O)N[C@@H]1CC[C@@H](C(N)=O)OC1)[C@H](c1ccnc(Cl)c1F)[C@]21C(=O)Nc2cc(Cl)ccc21 [milademetan, Milademetan]",TEAE: Hypophosphataemic rickets,[1],0 (0.0) n (%)
same,TEAE: Jaundice cholestatic,[1],0 (0.0) n (%)
same,TEAE: Lymphangiosis carcinomatosa,[1],0 (0.0) n (%)
same,TEAE: Lymphocyte count decreased,[1],2 (50.0) n (%)
same,TEAE: Nausea,[1],3 (75.0) n (%)
same,TEAE: Neutrophil count decreased,[1],2 (50.0) n (%)
same,TEAE: Platelet count decreased,[1],3 (75.0) n (%)
same,TEAE: Pyrexia,[1],1 (25.0) n (%)
same,TEAE: Sepsis,[1],1 (25.0) n (%)
same,TEAE: Urinary tract infection,[1],0 (0.0) n (%)
same,TEAE: Vomiting,[1],2 (50.0) n (%)
same,TEAE: White blood cell count decreased,[1],2 (50.0) n (%)
same,TEAE: Alanine aminotransferase increased,[2],1 (25.0) n (%)
same,TEAE: Anemia,[2],0 (0.0) n (%)
same,TEAE: Aspartate aminotransferase increased,[2],1 (25.0) n (%)
same,TEAE: Constipation,[2],0 (0.0) n (%)
same,TEAE: Decreased appetite,[2],0 (0.0) n (%)
same,TEAE: Diarrhea,[2],0 (0.0) n (%)
same,TEAE: Disease progression,[2],1 (25.0) n (%)
same,TEAE: Fatigue,[2],0 (0.0) n (%)
same,TEAE: Hypoalbuminemia,[2],0 (0.0) n (%)
same,TEAE: Hyponatremia,[2],1 (25.0) n (%)
same,TEAE: Hypophosphataemic rickets,[2],0 (0.0) n (%)
same,TEAE: Jaundice cholestatic,[2],0 (0.0) n (%)
same,TEAE: Lymphangiosis carcinomatosa,[2],0 (0.0) n (%)
same,TEAE: Lymphocyte count decreased,[2],1 (25.0) n (%)
same,TEAE: Nausea,[2],0 (0.0) n (%)
same,TEAE: Neutrophil count decreased,[2],1 (25.0) n (%)
same,TEAE: Platelet count decreased,[2],3 (75.0) n (%)
same,TEAE: Pyrexia,[2],0 (0.0) n (%)
same,TEAE: Sepsis,[2],1 (25.0) n (%)
same,TEAE: Urinary tract infection,[2],0 (0.0) n (%)
same,TEAE: Vomiting,[2],0 (0.0) n (%)
same,TEAE: White blood cell count decreased,[2],1 (25.0) n (%)
same,TEAE: Alanine aminotransferase increased,"Total (n = 18), All grades",4 (22.2) n (%)
same,TEAE: Anemia,"Total (n = 18), All grades",9 (50.0) n (%)
same,TEAE: Aspartate aminotransferase increased,"Total (n = 18), All grades",4 (22.2) n (%)
same,TEAE: Constipation,"Total (n = 18), All grades",5 (27.8) n (%)
same,TEAE: Decreased appetite,"Total (n = 18), All grades",11 (61.1) n (%)
same,TEAE: Diarrhea,"Total (n = 18), All grades",5 (27.8) n (%)
same,TEAE: Disease progression,"Total (n = 18), All grades",1 (5.6) n (%)
same,TEAE: Fatigue,"Total (n = 18), All grades",9 (50.0) n (%)
same,TEAE: Hypoalbuminemia,"Total (n = 18), All grades",8 (44.4) n (%)
same,TEAE: Hyponatremia,"Total (n = 18), All grades",5 (27.8) n (%)
same,TEAE: Hypophosphataemic rickets,"Total (n = 18), All grades",1 (5.6) n (%)
same,TEAE: Jaundice cholestatic,"Total (n = 18), All grades",1 (5.6) n (%)
same,TEAE: Lymphangiosis carcinomatosa,"Total (n = 18), All grades",1 (5.6) n (%)
same,TEAE: Lymphocyte count decreased,"Total (n = 18), All grades",4 (22.2) n (%)
same,TEAE: Nausea,"Total (n = 18), All grades",13 (72.2) n (%)
same,TEAE: Neutrophil count decreased,"Total (n = 18), All grades",5 (27.8) n (%)
same,TEAE: Platelet count decreased,"Total (n = 18), All grades",11 (61.1) n (%)
same,TEAE: Pyrexia,"Total (n = 18), All grades",4 (22.2) n (%)
same,TEAE: Sepsis,"Total (n = 18), All grades",1 (5.6) n (%)
same,TEAE: Urinary tract infection,"Total (n = 18), All grades",1 (5.6) n (%)
same,TEAE: Vomiting,"Total (n = 18), All grades",5 (27.8) n (%)
same,TEAE: White blood cell count decreased,"Total (n = 18), All grades",9 (50.0) n (%)
same,TEAE: Alanine aminotransferase increased,"Total (n = 18), Grade ≥ 3",2 (11.1) n (%)
same,TEAE: Anemia,"Total (n = 18), Grade ≥ 3",3 (16.7) n (%)
same,TEAE: Aspartate aminotransferase increased,"Total (n = 18), Grade ≥ 3",1 (5.6) n (%)
same,TEAE: Constipation,"Total (n = 18), Grade ≥ 3",0 (0.0) n (%)
same,TEAE: Decreased appetite,"Total (n = 18), Grade ≥ 3",0 (0.0) n (%)
same,TEAE: Diarrhea,"Total (n = 18), Grade ≥ 3",0 (0.0) n (%)
same,TEAE: Disease progression,"Total (n = 18), Grade ≥ 3",1 (5.6) n (%)
same,TEAE: Fatigue,"Total (n = 18), Grade ≥ 3",0 (0.0) n (%)
same,TEAE: Hypoalbuminemia,"Total (n = 18), Grade ≥ 3",0 (0.0) n (%)
same,TEAE: Hyponatremia,"Total (n = 18), Grade ≥ 3",2 (11.1) n (%)
same,TEAE: Hypophosphataemic rickets,"Total (n = 18), Grade ≥ 3",1 (5.6) n (%)
same,TEAE: Jaundice cholestatic,"Total (n = 18), Grade ≥ 3",1 (5.6) n (%)
same,TEAE: Lymphangiosis carcinomatosa,"Total (n = 18), Grade ≥ 3",1 (5.6) n (%)
same,TEAE: Lymphocyte count decreased,"Total (n = 18), Grade ≥ 3",1 (5.6) n (%)
same,TEAE: Nausea,"Total (n = 18), Grade ≥ 3",0 (0.0) n (%)
same,TEAE: Neutrophil count decreased,"Total (n = 18), Grade ≥ 3",1 (5.6) n (%)
same,TEAE: Platelet count decreased,"Total (n = 18), Grade ≥ 3",4 (22.2) n (%)
same,TEAE: Pyrexia,"Total (n = 18), Grade ≥ 3",0 (0.0) n (%)
same,TEAE: Sepsis,"Total (n = 18), Grade ≥ 3",1 (5.6) n (%)
same,TEAE: Urinary tract infection,"Total (n = 18), Grade ≥ 3",1 (5.6) n (%)
same,TEAE: Vomiting,"Total (n = 18), Grade ≥ 3",0 (0.0) n (%)
same,TEAE: White blood cell count decreased,"Total (n = 18), Grade ≥ 3",1 (5.6) n (%)
same,"Drug-related TEAE: anemia, frequency",all 18 patients,38.9%
same,Grade ≥ 3 TEAE: ALT increased,all 18 patients,2 n
same,Grade ≥ 3 TEAE: anemia,all 18 patients,3 n
same,Grade ≥ 3 TEAE: hyponatremia,all 18 patients,2 n
same,Grade ≥ 3 TEAE: platelet count decreased,all 18 patients,4 n
same,"TEAE: anemia, frequency","all 18 patients, all grades",50.0%
same,"TEAE: decreased appetite, frequency","all 18 patients, all grades",61.1%
same,"TEAE: fatigue, frequency","all 18 patients, all grades",50.0%
same,"TEAE: nausea, frequency","all 18 patients, all grades",72.2%
same,"TEAE: platelet count decreased, frequency","all 18 patients, all grades",61.1%
same,"TEAE: white blood cell count decreased, frequency","all 18 patients, all grades",50.0%
same,Dose interruption because of decreased appetite,all cohorts,2 n
same,Dose interruption because of nausea,all cohorts,6 n
same,Dose interruption because of platelet count decreased,all cohorts,4 n
same,Dose interruptions,all cohorts,ten patients
same,Dose reduction due to TEAEs,all cohorts,No patients required a dose reduction
same,Maximum tolerated dose (MTD),days 1 to 21 of a 28-day cycle,90 mg/day
same,Tolerability,once-daily 21/28-day schedule,well tolerated
same,Tolerability,"once-daily 21/28-day schedule, listed as Milademetan",generally safe and well tolerated
same,Patients who developed serious TEAEs,"four at 90 mg, one at 60 mg, one at 120 mg, eight serious TEAEs",Six patients
same,"Changes in laboratory parameters (other than platelet count decreased), vital signs, electrocardiogram","hematology, blood chemistry, coagulation, urinalysis, vital signs, ECG",no clinically relevant changes
same,Patients with at least one drug-related TEAE,of 18 patients,18 patients
same,Maximum tolerated dose (MTD),once-daily 21/28-day schedule,90 mg
same,Recommended dose for phase II,once-daily 21/28-day schedule,90 mg
same,Withdrawal from the study because of TEAEs,"one in 90-mg cohort, two in 120-mg cohort",Three patients withdrew
same,"Serious TEAEs, percentage of patients",six out of 18 patients,33.3%
